Compounds with a hit are over-represented: about 1.1% of the library has one in this group of screens.
KLK5 inh = blocks human kallikrein 5 protease activity; Q9Y337; recombinant hK5, fluorogenic AMC substrate cleavage; inhibition, % at 5 µM; 0.59% of 210,000 active; AID 873;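 active = inhibition of 40% or more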
Target sequence (Q9Y337 67-293 limits assumed): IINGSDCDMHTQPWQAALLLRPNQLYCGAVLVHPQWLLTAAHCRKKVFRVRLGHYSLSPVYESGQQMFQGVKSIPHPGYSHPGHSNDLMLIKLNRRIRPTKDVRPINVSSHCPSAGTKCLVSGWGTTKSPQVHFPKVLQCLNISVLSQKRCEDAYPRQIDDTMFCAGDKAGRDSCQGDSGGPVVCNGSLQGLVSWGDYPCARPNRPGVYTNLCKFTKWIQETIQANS
FXIa inh = blocks human coagulation factor XIa protease activity; P03951; purified FXIa, Boc-Glu-Ala-Arg-AMC fluorogenic substrate; inhibition, % at 5 µM; 0.14% of 220,000 active; AID 798;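 active = inhibition of at least 40%; inactive = inhibition below 40%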;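 also: fluorescence of freed AMC excited at 355 nm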
thrombin 1536 = inhibitors of human thrombin | P00734 | alpha-thrombin, Boc-VPR-AMC fluorogenic substrate cleavage | inhibition, % at 5 µM | 0.26% of 220,000 active | AID 1046;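 active = inhibition at or above 40%; inactive = inhibition below 40%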
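System: Human alpha-thrombin protein | Medium: pH 7.5 Tris (50 mM) with NaCl 150 mM, Tween 20 0.05% | Times: Enzyme reaction carried out at room temperature | Detection: AMC fluorescence, 355/460 nm | Evaluation: Percent inhibition scaled between no-compound controls and no-enzyme blanks | Benchmarks: Enzyme without compound as high, wells lacking enzyme as low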
FXIIa inh 1536 = factor XIIa (human) inhibition. 0.3% of 220,000 active. inhibition, % at 5 µM. purified FXIIa, Boc-QGR-AMC fluorogenic substrate, 2 h. P00748; in the data active = inhibition above about 40%
Hep lipid drop = modulators of hepatic lipid droplet formation; AML12 mouse hepatocytes, oleate lipid droplets, BODIPY imaging; inhibition, % at 6.5 µM; 0.4% of 240,000 active; AID 1656;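 active = lipid droplet intensity inhibited by at least 50%, with more than 500 cells counted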
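Material – AML12 mouse liver cells · Also added – oleate loading, 100 µM · Compound dosing – 6.5 µM single-point dosing · Times – overnight treatment with compound plus oleate · Measured by – fluorescence imaging, 20x objective, two fields per well · Read-out – percent inhibition of filter-corrected integrated lipid droplet intensity per well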
Calb biofilm kill = mixtures killing C. albicans biofilm | AID 1242 | inhibition, % at 7.6 µM | 0.02% of 120,000 active | C. albicans biofilm persisters + clotrimazole, fluorescence viability; primary screen in compound mixtures of four per well;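 also: compounds exposed to preformed 24 h biofilms for 48 h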
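Assay system: C. albicans biofilms / Medium: RPMI/MOPS medium, pH 7.0 / Schedule: biofilm formation 24 h, compound exposure 48 h, 37 °C / Measured by: Alamar Blue fluorescence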
Hep lipid conf = hepatic lipid droplet formation inhibition, confirmed. shares compounds with Hep lipid drop. AML12 mouse hepatocytes, BODIPY lipid droplet imaging; droplets induced with 100 µM oleic acid. inhibition, % at 5.2 µM. 65% of 870 active. AID 463183;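 active = inhibition of lipid droplet metric at least 50%, with more than 300 cells in each of four replicates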
AML12 tox img = counter-screen for cytotoxicity in AML12 mouse hepatocytes | shares compounds with Hep lipid drop | DAPI nuclear morphology cytotoxicity imaging; stronger effect = higher value; cells fed 100 µM oleate overnight | z-score at 5 µM | 3% of 870 active; in the data active = z-score above about 6.3;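 also: compound exposure lasted overnight at 37 °C before fixation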
AML12 tox conf = AML12 hepatocyte cytotoxicity, confirmed. AML12 mouse hepatocyte viability, ATP luminescence; cells loaded with 100 µM oleic acid. AID 463219. shares compounds with Hep lipid drop. 530 tested, under 10 active. cytotoxicity, % at 50 µM;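 active = cytotoxicity above 50% in each of four replicates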;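 also: compound exposure lasted overnight at 37 °C before the ATP read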
Of the large screens only hits and unclear results are named; the others gave an inactive call (follow-up assays come after a bar, where shown).

CCn1c(O)c(/C=C/C=C/C=Nc2ccccc2)sc1=S	none (no result: thrombin 1536)
CC(C)OC(=O)/C(=C\c1ccc2c(c1)c1ccccc1n2C)NC(=O)c1ccccc1	none (no result: Hep lipid drop, Calb biofilm kill)
CCOc1ccc(NC(=O)C2CCCN(S(=O)(=O)c3cnc[nH]3)C2)cc1 (stereo not drawn)	none (no result: KLK5 inh, FXIa inh, thrombin 1536, FXIIa inh 1536, Calb biofilm kill)
Cc1ccccc1OC(C)C(=O)N1CCN(c2ccccn2)CC1 (stereo not drawn)	none (no result: KLK5 inh, FXIa inh, thrombin 1536, FXIIa inh 1536, Calb biofilm kill)
Cc1cccc(C(=O)NNC(=O)CSc2nnc(C3CC3)n2C)c1	none (no result: KLK5 inh, FXIa inh, thrombin 1536, FXIIa inh 1536, Calb biofilm kill)
CCOC(=O)C1=C(C)n2c(s/c(=C3\C(=O)Nc4ccccc43)c2=O)=NC1c1ccc(OC)cc1 (stereo not drawn)	Hep lipid drop 79.7 | Hep lipid conf inactive | AML12 tox img inactive
CCN1/C(=C2\SC(=S)N(Cc3ccccc3)C2=O)Sc2ccccc21	none
CSc1ccc(CN2C(=O)NC3(CCCCCCC3)C2=O)cc1	none
O=C1C(NS(=O)(=O)c2cccs2)=C(N2CCN(c3cccc(C(F)(F)F)c3)CC2)C(=O)c2ccccc21	Hep lipid drop 52 (no result: Calb biofilm kill) | Hep lipid conf 113 | AML12 tox img inactive | AML12 tox conf inactive
CCOCCCNC(=O)c1ccccc1OC1CCN(S(C)(=O)=O)CC1	none
CCOc1ccc2c(c1)-c1c(ssc1=S)C(C)(C)N2C(=O)c1ccco1	Hep lipid drop 75 | Hep lipid conf 90 | AML12 tox img 21
Cc1cc(O)cc(C)c1NS(=O)(=O)c1ccc2ccccc2c1	none (no result: KLK5 inh, FXIa inh, thrombin 1536, FXIIa inh 1536, Calb biofilm kill)
COc1cccc(CNS(=O)(=O)c2ccc(S(=O)(=O)NC3CC3)cc2)c1	Hep lipid drop 80.5 (no result: KLK5 inh, FXIa inh, thrombin 1536, FXIIa inh 1536, Calb biofilm kill) | Hep lipid conf 108.0 | AML12 tox img inactive | AML12 tox conf inactive
CO/N=C/c1cccn1-c1nccc(OC)c1C#N	none (no result: KLK5 inh)
CCc1cc2c(=O)c(-c3nc4ccccc4n3C)c(C)oc2c(CN2CCOCC2)c1O	Hep lipid drop 50.0 (no result: Calb biofilm kill) | Hep lipid conf 88.3 | AML12 tox img inactive | AML12 tox conf inactive
CCOC(=O)c1c(NC(=O)C2C3CCC(O3)C2C(=O)O)sc2c1CCCC2 (stereo not drawn)	none
Cc1cc(C)cc(-n2ncc3c2CCCC3NC(=O)C2CCC2)c1 (stereo not drawn)	none (no result: KLK5 inh, FXIa inh, thrombin 1536, FXIIa inh 1536, Calb biofilm kill)
COc1ccc(CNS(=O)(=O)c2ccc(S(=O)(=O)NC3CC3)cc2)cc1	none (no result: KLK5 inh, FXIa inh, thrombin 1536, FXIIa inh 1536, Calb biofilm kill)
COc1cc(CNC(=O)c2cccc(COc3ccc(Cl)cc3)c2)cc(OC)c1	Hep lipid drop 57 | Hep lipid conf 92 | AML12 tox img inactive | AML12 tox conf inactive
CC(C)(C)C(=O)Cn1c(=O)n(CC2CCCO2)c(=O)c2ccccc21 (stereo not drawn)	Hep lipid drop 55 | Hep lipid conf inactive | AML12 tox img inactive
CCOCCCNC(=O)CCS(=O)(=O)Cc1ccc(C)cc1	none (no result: Hep lipid drop, Calb biofilm kill)
Cc1ccc(S(=O)(=O)N(C)C)cc1NC(=S)Nc1ccc2cn[nH]c2c1	Hep lipid drop 56 | Hep lipid conf inactive | AML12 tox img inactive
N#Cc1cnn(Cc2ccccc2)c1N	none (no result: Hep lipid drop, Calb biofilm kill)
Cc1cc(OC(C)C(=O)NCC2CCCO2)cc(C)c1Cl (stereo not drawn)	none (no result: KLK5 inh, FXIa inh, thrombin 1536, FXIIa inh 1536, Calb biofilm kill)
CC(NC(=O)[C@@H](C)NC(=O)[C@@H]1Cc2ccccc2CN1C(=O)OC(C)(C)C)c1ccccc1 (stereo partly drawn)	Hep lipid drop 68.5 (no result: KLK5 inh, FXIa inh, thrombin 1536, FXIIa inh 1536, Calb biofilm kill) | Hep lipid conf 76.1 | AML12 tox img inactive | AML12 tox conf inactive
COC(=O)C1=C(C)N=c2s/c(=C3\C(=O)Nc4ccccc43)c(=O)n2C1c1ccccc1 (stereo not drawn)	Hep lipid drop 59.9 (no result: Calb biofilm kill) | Hep lipid conf 55.5 | AML12 tox img inactive | AML12 tox conf 68.6
CCCCn1c(O)c(/C=C/C=C/C=Nc2ccccc2)sc1=S	Hep lipid drop 61 | Hep lipid conf inactive | AML12 tox img inactive
COC(=O)/C(=C\c1ccc2c(c1)c1ccccc1n2C)NC(=O)c1ccccc1	Hep lipid drop 52 | Hep lipid conf 93 | AML12 tox img inactive | AML12 tox conf inactive
CC1=C(C(=O)NC2CCCc3c2cnn3-c2cccc(C)c2C)OCCO1 (stereo not drawn)	Hep lipid drop 63 (no result: KLK5 inh, FXIa inh, thrombin 1536, FXIIa inh 1536, Calb biofilm kill) | Hep lipid conf 105 | AML12 tox img inactive | AML12 tox conf inactive
O=C(Nc1cccc(S(=O)(=O)N2CCOCC2)c1)c1ccc(Cl)c([N+](=O)[O-])c1	Hep lipid drop 60.7 | Hep lipid conf inactive | AML12 tox img inactive
COc1c(C)cc(Br)cc1C(=O)Nc1cccc(NC(=O)c2ccco2)c1	Hep lipid drop 60 (no result: Calb biofilm kill) | Hep lipid conf 97 | AML12 tox img inactive | AML12 tox conf inactive
CN1CCN(C2=C(NS(=O)(=O)c3cccs3)C(=O)c3ccccc3C2=O)CC1	none
CCOC(=O)C1CCCN(CC(O)COCc2ccccc2OC)C1 (stereo not drawn)	none (no result: KLK5 inh, FXIa inh, thrombin 1536, FXIIa inh 1536, Calb biofilm kill)
C=CCOc1ccc(CNC(C)(C)CO)cc1OC	none (no result: Hep lipid drop, Calb biofilm kill)
O=C(Nc1nc(-c2ccc(-c3ccccc3)cc2)cs1)C1CCCO1 (stereo not drawn)	Hep lipid drop 60.7 (no result: Calb biofilm kill) | Hep lipid conf 101.8 | AML12 tox img inactive | AML12 tox conf inactive

Bioassay records from PubChem.
